Sampled rows, rich in hits. Any-hit rate of the full collection: about 2.5%.
JMJD2C inh = blocks human GASC-1 demethylase activity; 330,000 tested, 0.069% active; AID 2099; inhibition, % at 2.35 µM; GST-JMJD2C(1-420) H3K9me3 demethylation, DELFIA europium; Q9H3R0;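 active = more than half of a compound's replicate wells show inhibition beyond 50%, single wells judged on their own value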;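 also: signal counts dimethyl H3K9 product captured on neutravidin plate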
Target sequence (Q9H3R0 1-420 limits assumed): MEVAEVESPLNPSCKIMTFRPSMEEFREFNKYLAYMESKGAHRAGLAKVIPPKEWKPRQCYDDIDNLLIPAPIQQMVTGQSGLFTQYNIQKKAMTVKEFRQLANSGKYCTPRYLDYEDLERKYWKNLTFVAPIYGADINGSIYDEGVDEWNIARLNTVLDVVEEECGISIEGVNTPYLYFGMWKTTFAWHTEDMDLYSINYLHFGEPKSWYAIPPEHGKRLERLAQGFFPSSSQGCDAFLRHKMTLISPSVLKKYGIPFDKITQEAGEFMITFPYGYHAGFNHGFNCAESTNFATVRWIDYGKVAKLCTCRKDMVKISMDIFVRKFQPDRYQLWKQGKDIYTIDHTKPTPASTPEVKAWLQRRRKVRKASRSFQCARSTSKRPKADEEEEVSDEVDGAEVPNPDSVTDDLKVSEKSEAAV
KLK7 zymogen act = proKLK7 (human) activation, primary screen. activation, % at 7 µM. purified proKLK7, EDANS-DABCYL substrate fluorescence; 100% is mature enzyme control, 0% vehicle. P49862. 370,000 tested, 0.9% active;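 active = activation above the mean of all tested compounds plus 3 SD, computed per campaign excluding outliers beyond control limits, cut at about 13% in these data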
NR2E3 ag-1 = activates human NR2E3 receptor; CHO-S Gal4-NCOR/VP16-NR2E3 two-hybrid, luciferase; AID 602229; inhibition of corepressor binding, % at 3.98 µM; Q9Y5X4; 360,000 tested, 0.35% active;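 active = inhibition above the mean of all tested compounds plus 3 SD, cut at about 70% in these data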;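 also: higher means lower luciferase signal from less NR2E3 corepressor binding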
ADAM10 inh = inhibitors of human ADAM10 | recombinant ADAM10, EDANS/DABCYL FRET peptide cleavage, 3 h | inhibition, % at 7 µM | AID 720582 | 370,000 tested, 0.62% active | O14672;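 active = inhibition above a per-campaign cutoff equal to the mean of compounds falling between control-based bounds plus 3 SD, cut at about 20% in these data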
NR2E3 ag-2 = activates human photoreceptor nuclear receptor NR2E3 | inhibition of corepressor binding, % at 4.78 µM | AID 2300 | GST-NR2E3/biotin-RetCOR TR-FRET, 1536-well | 320,000 tested, 0.12% active;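 active = percent inhibition above the cutoff of mean plus 3 SD of all tested compounds, set per screening campaign, cut at about 20% in these data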
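Material: NR2E3–RetCOR corepressor complex / Incubation: Compound–protein incubation for 5 h at 4 °C / Dosing: compound at 4.8 µM, single dose / Detection: time-resolved FRET / Benchmarks: high control biotin, low control 0.6% DMSO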
ADAM17 inh = inhibits human ADAM17. P78536. inhibition, % at 6.95 µM. AID 720648. 370,000 tested, 0.83% active. recombinant ADAM17, EDANS/DABCYL FRET peptide cleavage;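 active = inhibition above the mean of compounds lying between control limits plus 3 SD, set per campaign, cut at about 8.5% in these data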
NR2E3 ag confirm = confirmation of human NR2E3 agonists; shares compounds with NR2E3 ag-1; CHO-S mammalian two-hybrid NR2E3-NCOR, luciferase luminescence; inhibition, % at 3.98 µM; 2,300 tested, 51% active; AID 624378;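 active = average inhibition above a cutoff equal to the mean inhibition of all tested compounds plus one SD, cut at about 70% in these data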
VP16 counter = counter-screen for NR2E3 agonists: GAL4-VP16 reporter inhibitors; shares compounds with NR2E3 ag-1; CHO-S GAL4-VP16 luciferase reporter, luminescence; inhibition, % at 3.98 µM; 2,300 tested, 29% active; AID 624379;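 active = mean inhibition above a cutoff equal to the average over all tested compounds plus one standard deviation, cut at about 70% in these data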;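 also: luciferase from a UAS reporter driven by GAL4-VP16 transactivation; higher means less reporter light so more repression of VP16 activity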
Numbers stand for hits; . = inactive; / = not tested or not shown.

SMILES	JMJD2C inh	KLK7 zymogen act	NR2E3 ag-1	ADAM10 inh	NR2E3 ag-2	ADAM17 inh	NR2E3 ag confirm	VP16 counter
COc1cccc(/C=C2\SC(=S)N(CCCC(=O)Nc3cccc(C(=O)O)c3)C2=O)c1	/	/	.	/	/	/	.	.
O=C(NCc1ccc(C(F)(F)F)cc1)C1CC(c2ccc(C(F)(F)F)cc2)=NO1 (stereo unspecified)	.	.	81	.	.	.	81	.
CC(=O)N1CC(C)Sc2ccc(S(=O)(=O)NCCc3cccc(C)c3)cc21 (stereo unspecified)	.	.	79	.	.	.	77	.
Cc1ccc(SCCNC(=S)Nc2cc(C)cc(C)c2)cc1	.	.	.	.	.	.	.	.
COc1cnc(-c2ccccn2)nc1Sc1ccc(F)cc1	.	.	.	.	.	.	.	.
O=C1/C(=C/c2cccc([N+](=O)[O-])c2)Oc2cc(O)ccc21	.	.	.	.	.	.	/	/
Nc1ncnc(N)c1NC(=O)c1ccc(OCc2ccccc2)cc1	/	.	.	.	/	.	/	/
CCOc1ccc(C2C=C(c3ccc(F)cc3)Nc3ncnn32)cc1 (stereo unspecified)	.	.	.	.	.	.	/	/
CC(=O)c1c(C)[nH]c(C(=O)COc2cc(C)ccc2C(C)C)c1C	.	.	85	.	.	.	91	79
CC(C)(C)NC(=O)COC(=O)c1ccc2c(c1)C(=O)N(Cc1ccco1)C2=O	.	.	.	.	.	.	/	/
CC1Sc2ccc(S(=O)(=O)N3CCC(C(=O)NCc4ccc(Cl)cc4)CC3)cc2NC1=O (stereo unspecified)	.	.	.	.	.	.	/	/
COc1cnc(N(C)C)nc1Sc1ccc(Cl)cc1	.	.	.	.	.	.	/	/
Cc1ccc(S(=O)(=O)NCc2ccncc2)c(C)c1C	.	.	80.2	.	.	.	93.6	85.1
Oc1ccccc1/C=N/NC(=S)NC1CC2CC1C1C=CCC21 (stereo unspecified)	.	.	.	.	.	.	.	.
O=C(Nc1ccc(OC(F)(F)F)cc1)N1CCN(c2ccnc3cc(Cl)ccc23)CC1	.	.	.	.	.	.	93.9	.
Cc1ccc2ccc3cccnc3c2n1	.	.	.	.	.	.	.	.
Cc1ccc(OCCCCn2cnc3ccccc32)c(C)c1	.	.	72	.	.	.	89	.
O=C(Nc1cccc(C(F)(F)F)c1)C1CCN(S(=O)(=O)c2ccc(N3CCCC3=O)cc2)CC1	.	.	84.7	.	.	.	90.3	.
CCn1c2ccccc2c2cc(NC(=O)CSc3nnnn3-c3ccccc3)ccc21	.	.	.	.	.	.	.	.
CC(C)(C)C(=O)N1CCN(c2ccnc3cc(Cl)ccc23)CC1	.	.	.	.	.	.	/	/
COc1ccc(NC(=O)CN(C)C(=O)c2sc3ccccc3c2Cl)cc1	.	.	.	.	.	.	/	/
NC(=S)NN=Cc1nccc2c(C(F)(F)C(F)(F)C(F)(F)F)cccc12	/	.	87	.	/	.	.	.
COc1ccc(OC)c(/C=C/c2nc3ccccc3[nH]c2=O)c1	.	.	.	.	.	.	/	/
COc1cc2ncnc(NCc3cccc(Cl)c3)c2cc1OC	.	.	.	.	.	.	/	/
COc1ccc(Sc2nc(-c3ccccn3)ncc2OC)cc1	.	.	92	.	.	.	.	.
O=C(Nc1ccccc1C(=O)Nc1ccc(Br)cn1)c1cccc([N+](=O)[O-])c1	.	.	.	.	.	.	/	/
CC(C)(C)C(=O)n1nc(-c2ccccc2)oc1=O	.	.	.	.	.	.	/	/

Bioassay records (PubChem)
